Measured values as given in publication PMC2932703 (Molecular cancer therapeutics, 2010).
Like-named read-outs stand apart in the source and are kept apart here.

What was measured:
NTR1 mRNA [1] = conditions: breast cancer cells; cited from earlier work
[2] = tested on: cholecystokinin-B receptor mRNA; assay: RNase protection assay, CCK; format: cell-based, human; conditions: HT29 and SW480 cells; 2.5 mM NaBT, 20 h
NTR1 promoter = assay: NTR1 promoter-luciferase reporter assay; format: cell-based, human
PTEN mRNA = assay: Northern blot reprobed for PTEN expression; format: cell-based, human; conditions: HT29 cells; blot stripped and reprobed
COX-2 mRNA = assay: Northern blot of NT-induced COX-2 expression; format: cell-based, human; conditions: HT29 cells; NaBT 2.5 mM pretreatment 6 h, then 100 nM NT
NTR1 mRNA [3] = assay: Northern blot of NTR1 mRNA expression in CRC cell lines; format: cell-based, human
CCK-A receptor mRNA = assay: RNase protection assay, CCK-A receptor mRNA; format: cell-based, human; conditions: NaBT treatment; data not shown
NTR1 protein = assay: Western blot of NTR1 protein expression; format: cell-based, human; conditions: SW480 and HT29 cells; 2.5 mM, 18 h
Method in brief: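 Cells were treated with 2.5 mM test compound or PBS vehicle for 18 h, then lysed in cell lysis buffer. Equal protein was run on bis-Tris gels and transferred to PVDF. Blots were incubated overnight in TBST with anti-human NTR1 antibody, then HRP secondary for 1 h, and detected by ECL. Blots were stripped and reprobed for β-actin; NTR1 bands were quantified densitometrically relative to β-actin.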

phospho-ERK1/2 = assay: Western blot of phospho-ERK1/2; format: cell-based, human; conditions: SW480 and HCT116 cells; 18 h; NaBT 2.5 mM, apicidin 1 µM, Emodin 20 µM
Method in brief: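 HCT116 and SW480 cells were exposed 18 h to test compounds or DMSO vehicle. Whole-cell protein was extracted, run on bis-Tris gels and transferred to PVDF. Blots were probed overnight in TBST with phospho-ERK1/2 and total ERK1/2 antibodies, then HRP secondary for 1 h, and detected by ECL. pERK1/2 signal was quantified densitometrically relative to total ERK1/2.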

c-myc mRNA = assay: Northern blot of c-myc expression; format: cell-based, human
Method in brief: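 HCT116 cells in McCoy's 5A with 10% FBS were serum-starved 24 h, pretreated with 2.5 mM test compound for 6 h, then given 100 nM NT or PBS vehicle for a further 0.5, 1 and 2 h. Total RNA (35 µg) was run on 1.2% agarose/formaldehyde gels and blotted to nylon. Blots were hybridised 8–12 h at 65°C with a 32P-UTP cRNA c-myc probe, read by autoradiography and reprobed for GAPDH.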

[4] = tested on: gastrin-releasing peptide receptor mRNA; assay: RNase protection assay, gastrin-releasing peptide receptor mRNA; format: cell-based, human; conditions: NaBT treatment; data not shown
IL-8 mRNA = assay: RNase protection assay of IL-8 expression; format: cell-based, human; conditions: HCT116 cells; NaBT alone
ERK = conditions: human hepatocellular carcinoma cells; cited from earlier work
[5] = HT29 cells, treatment for 4h, confirmed using SW620 cells
[6] = all NTR1-positive cell lines tested: HT29, HCT116, SW480, SW620, KM20, HDACi

[Cl-].[Li+] [LiCl]
NTR1 mRNA (NTR1 mRNA [1]): increased

CCCC(=O)[O-].[Na+] [NaBT, Sodium butyrate]
cholecystokinin-B receptor mRNA expression [2]: did not affect mRNA expression | NTR1 promoter activity (NTR1 promoter; SW480 and HCT116 cells, 2.5 mM NaBT, 20 h): dramatically decreased NTR1 promoter activity | PTEN expression (PTEN mRNA): increased PTEN expression | NT-induced COX-2 expression (COX-2 mRNA): blocked | NTR1 expression (mRNA) (NTR1 mRNA [3]; SW480, HCT116 (Fig.1B), SW620, KM20 (data not shown), NaBT): inhibited NTR1 expression | CCK-A receptor mRNA expression (CCK-A receptor mRNA): did not affect mRNA expression | NTR1 protein expression (NTR1 protein): decreased NTR1 protein expression | phospho-ERK1/2 levels (phospho-ERK1/2): significantly decreased phospho-ERK1/2 levels | basal c-myc expression (c-myc mRNA; HCT116 cells): decreased basal c-myc expression | NT-stimulated c-myc induction (c-myc mRNA; NaBT 2.5 mM pretreatment 6 h, then 100 nM NT): prevented NT-stimulated c-myc induction | gastrin-releasing peptide receptor mRNA expression [4]: did not affect mRNA expression | IL-8 expression (IL-8 mRNA): slightly increased IL-8 expression

COc1cccc(-c2cc(=O)c3ccccc3o2)c1N [PD98059]
NTR1 mRNA expression (NTR1 mRNA [3]; HCT116 and SW480 cells (also SW620, KM20 data not shown), 16 h, Uo126 0.5-5 µM, PD98059 20 µM, SB-203580 10 µM): identical to those using Uo126

C[S+]([O-])c1ccc(-c2nc(-c3ccncc3)c(-c3ccc(F)cc3)[nH]2)cc1 (centres unmarked) [SB-203580]
NTR1 mRNA expression (NTR1 mRNA [3]): did not affect NTR1 expression

Cn1cc(C2=C(c3ccc(Cl)cc3Cl)C(=O)NC2=O)c2ccccc21 [SB-216763]
NTR1 mRNA expression (NTR1 mRNA [3]; HT29 and SW480 cells, GSK-3β inhibitor over a time course): significantly upregulated NTR1 mRNA expression | NTR1 mRNA suppression resulting from NaBT treatment (NTR1 mRNA [3]; HT29 cells, pre-treated 30 min, then combination with NaBT for 6 h): partially attenuated

CC(/C=C/C(=O)NO)=C\[C@@H](C)C(=O)c1ccc(N(C)C)cc1 [TSA, Trichostatin A]
NTR1 mRNA expression (NTR1 mRNA [3]; [5]): significantly decreased NTR1 mRNA expression | NTR1 mRNA expression (NTR1 mRNA [3]; [6]): suppressed NTR1

N#CC(=C(/N)Sc1ccccc1N)/C(C#N)=C(/N)Sc1ccccc1N [Uo126]
decrease in NTR1 promoter activity (NTR1 promoter; SW480 cells, 5 µM, 16 h): approximately 70% | NTR1 mRNA expression (NTR1 mRNA [3]): suppressed NTR1 mRNA expression in a time- and dose-dependent fashion

CCC(=O)CCCCC[C@@H]1NC(=O)[C@H]2CCCCN2C(=O)[C@H]([C@@H](C)CC)NC(=O)[C@H](Cc2cn(OC)c3ccccc23)NC1=O [apicidin]
NTR1 mRNA expression (NTR1 mRNA [3]; [5]): significantly decreased NTR1 mRNA expression | NTR1 mRNA expression (NTR1 mRNA [3]; [6]): suppressed NTR1 | phospho-ERK1/2 levels (phospho-ERK1/2): significantly decreased phospho-ERK1/2 levels

Cc1cc(O)c2c(c1)C(=O)c1cc(O)cc(O)c1C2=O [emodin]
phospho-ERK1/2 levels (phospho-ERK1/2): did not affect ERK1/2 levels

Nc1ccccc1NC(=O)c1ccc(CNC(=O)OCc2cccnc2)cc1 [entinostat]
NTR1 mRNA expression (NTR1 mRNA [3]; [6]): suppressed NTR1

CCCC(CCC)C(=O)O [valproic acid]
NTR1 mRNA expression (NTR1 mRNA [3]; [6]): suppressed NTR1 | activation of ERK (ERK): decreased activation of ERK

Neurotensin [NT]
c-myc expression (c-myc mRNA; 100 nM NT, 0.5 h, 1 h and 2 h, serum-starved cells): increased c-myc expression in time-dependent fashion
